In paper PMC6289621 (Biomaterials, 2018):
Where two headings read alike, the source gives them in different places. Values belong to the compound of their own block, whether it stands above or below them.

Tests used:
[1] = Solute permeability of HUVEC microvessels; type: in vitro ADME, human; settings: human
[2] = tested on: HUVEC microvessels; assay: Solute permeability of HUVEC microvessels; type: in vitro ADME, human; settings: for Permeability differences between day two, four and six: p > 0.05; for Permeability in HUVEC microvessels relative to BC1 dhBMEC microvessels: HUVEC vs BC1 dhBMEC
[3] = tested on: BC1 dhBMEC microvessels; assay: Solute permeability of BC1 dhBMEC microvessels; type: in vitro ADME, human; settings: for Permeability on days four and six compared with day two: p > 0.05
[4] = tested on: iPS12, KW01 and AD6 dhBMEC microvessels; assay: Solute permeability of dhBMEC microvessels from other iPSC lines; settings: day two, p > 0.05 for all comparisons
[5] = cited from earlier work
[6] = molecular target: P-glycoprotein (P-gp) in BC1 dhBMEC microvessels (Homo sapiens, UniProt P08183); assay: Efflux inhibition in BC1 dhBMEC microvessels; type: cell-based
[7] = tested on: p-glycoprotein; settings: healthy humans, continuous infusion of tariquidar ref 80; cited from earlier work
[8] = tested on: pial PCV microvessels; settings: rat, not told; cited from earlier work
[9] = tested on: iPS12, KW01 and AD6 dhBMEC microvessels
[10] = tested on: BC1 dhBMEC microvessels; assay: Cytokine activation: permeability, adhesion molecules and leukocyte adhesion; type: cell-based, human
Method in brief: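 dhBMEC microvessels in collagen I channels, perfused at ~1 dyn cm⁻² with serum-free endothelial media plus 1% platelet-poor serum, with or without 10 ng mL⁻¹ TNFα for 12 h. […] ICAM-1/VCAM-1 by immunostaining; breakdown by phase contrast. Mean ± SEM.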

[11] = 12-hour perfusion of 2 μM tariquidar

Chain of P-glycoprotein (P-gp) in BC1 dhBMEC microvessels (P08183 whole entry, the tested form may be a part): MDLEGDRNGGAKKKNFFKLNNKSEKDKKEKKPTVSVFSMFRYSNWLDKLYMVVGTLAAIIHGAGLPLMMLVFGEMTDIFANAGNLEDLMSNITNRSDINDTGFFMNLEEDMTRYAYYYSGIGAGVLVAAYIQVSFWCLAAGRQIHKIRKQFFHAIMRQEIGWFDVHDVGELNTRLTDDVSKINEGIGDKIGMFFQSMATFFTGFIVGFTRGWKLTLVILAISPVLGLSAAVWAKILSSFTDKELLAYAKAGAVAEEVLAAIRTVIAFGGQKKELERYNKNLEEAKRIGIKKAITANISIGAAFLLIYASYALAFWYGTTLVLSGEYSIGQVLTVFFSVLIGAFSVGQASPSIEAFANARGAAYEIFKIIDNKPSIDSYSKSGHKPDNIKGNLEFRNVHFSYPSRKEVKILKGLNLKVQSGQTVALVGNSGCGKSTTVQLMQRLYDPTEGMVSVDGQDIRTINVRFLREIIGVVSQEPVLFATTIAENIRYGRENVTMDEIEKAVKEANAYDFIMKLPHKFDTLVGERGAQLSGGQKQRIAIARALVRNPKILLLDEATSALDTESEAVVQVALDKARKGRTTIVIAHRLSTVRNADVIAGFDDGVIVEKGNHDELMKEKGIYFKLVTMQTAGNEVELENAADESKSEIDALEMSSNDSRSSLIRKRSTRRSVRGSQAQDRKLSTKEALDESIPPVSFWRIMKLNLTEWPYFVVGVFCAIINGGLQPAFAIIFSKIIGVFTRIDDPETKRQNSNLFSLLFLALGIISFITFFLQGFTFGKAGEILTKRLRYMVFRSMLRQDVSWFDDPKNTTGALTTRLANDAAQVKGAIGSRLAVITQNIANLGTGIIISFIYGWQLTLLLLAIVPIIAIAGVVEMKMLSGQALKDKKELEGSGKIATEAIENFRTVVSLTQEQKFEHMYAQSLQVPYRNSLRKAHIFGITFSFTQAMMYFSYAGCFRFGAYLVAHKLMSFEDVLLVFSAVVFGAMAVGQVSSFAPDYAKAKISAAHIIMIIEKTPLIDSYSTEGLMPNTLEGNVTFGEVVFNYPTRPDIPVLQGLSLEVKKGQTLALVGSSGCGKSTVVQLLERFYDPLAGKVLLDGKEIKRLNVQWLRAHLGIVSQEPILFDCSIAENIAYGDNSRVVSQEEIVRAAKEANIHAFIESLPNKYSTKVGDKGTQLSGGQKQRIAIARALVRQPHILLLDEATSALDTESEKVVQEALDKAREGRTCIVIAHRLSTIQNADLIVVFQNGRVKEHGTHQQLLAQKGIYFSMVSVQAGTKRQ

Compound: COC(=O)c1ccccc1-c1c2ccc(=N)cc-2oc2cc(N)ccc12 [R123, Rhodamine 123]
Papp at 20 min, 5 μM [1]: 3 ×10⁻⁶ cm/s
Permeability differences between day two, four and six ([2]; HUVEC microvessels): no statistically significant differences
Permeability in HUVEC microvessels relative to BC1 dhBMEC microvessels [2]: about 20 fold
Permeability on days four and six compared with day two ([3]; BC1 dhBMEC microvessels): remained stable
Permeability differences between BC1, iPS12, KW01 and AD6 microvessels [4]: no statistically significant differences

Compound: OC[C@@H](O)[C@@H](O)[C@H](O)[C@H](O)CO [mannitol, d-mannitol]
Solubility limit [5]: around 1.4 M

Compound: Lucifer yellow [LY]
Mean permeability over six days ([2]; HUVEC microvessels): 3.90 ± 0.16 × 10^−6 cm s^−1
PLY / PR123 (ratio of LY to R123 permeabilities) ([2]; HUVEC microvessels): ~ 1.3
Permeability differences between day two, four and six ([2]; HUVEC microvessels): no statistically significant differences
Permeability in HUVEC microvessels relative to BC1 dhBMEC microvessels [2]: more than 10 fold
Permeability ([3]; BC1 dhBMEC microvessels, day two): 2.50 ± 0.46 × 10^−7 cm s^−1
Permeability, average value across all time points ([3]; BC1 dhBMEC microvessels, over six days (days two, four, six)): 2.84 ± 0.41 × 10^−7 cm s^−1
Permeability on days four and six compared with day two ([3]; BC1 dhBMEC microvessels): did not increase
PLY / PR123 (ratio of LY to R123 permeabilities) ([3]; dhBMEC microvessels, untreated): ~ 1.9
Permeability in 15 μm pial PCV microvessels [8]: 1 – 2 × 10^−7
Permeability differences between BC1, iPS12, KW01 and AD6 microvessels [9]: no statistically significant differences

Further lines, with some results ahead:

Disruptions in paracellular permeability [6, 11]: not observed
Increase in permeability of P-gp substrate Rhodamine 123 [6, 11]: two-fold
Effect on mitochondrial localization of R123 ([6]; tariquidar treated BC1 dhBMEC microvessels): no noticeable effect
Compound: COc1cc2c(cc1OC)CN(CCc1ccc(NC(=O)c3cc(OC)c(OC)cc3NC(=O)c3cnc4ccccc4c3)cc1)CC2 [tariquidar]
Cytotoxicity (barrier function and microvessel structure) ([6]; 12 hours of tariquidar exposure): did not result in apparent cytotoxicity
Increase of verapamil distribution volume [7]: 2.73 fold

Permeability of LY, R123 or 10 kDa dextran after TNFα compared to control ([10]; 10 ng mL^−1 TNFα, 12 hours, p > 0.05 for all comparisons): did not alter
Compound: TNFα
Expression of adhesion molecules ICAM-1 and VCAM-1 ([10]; 10 ng mL^−1 TNFα, 12 hours, immunocytochemistry): upregulation
Time to macroscopic breakdown of microvessels ([10]; microvessels exposed to TNFα with adherent PBMCs): ≤ 24 h
